Data as given in ChEMBL document CHEMBL4819057, “Discovery of antiproliferative and anti-FAK inhibitory activity of 1,2,4-triazole derivatives containing acetamido carboxylic acid skeleton” (Bioorg Med Chem Lett, 2021).
The source made the active and inactive calls. The calls are words filed in the database; no cut-off is given here.

Experiments:
[1] = test system: HepG2; test: Antiproliferative activity against human HepG2 cells assessed as growth inhibition; format: functional, cell-based
[2] = test system: Hep 3B2; test: Antiproliferative activity against human Hep3B cells assessed as growth inhibition; format: functional, cell-based
[3] = target: c-Jun N-terminal kinase, JNK (Homo sapiens) (UniProt P45983+P53779+P45984); test: Inhibition of JNK in human HepG2 cells assessed as reduction in JNK phosphorylation by Westernblot analysis; format: cell-based
Method in brief: (§1)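 HepG2 cells treated, with DMSO as negative control (4 μM stated for p-FAK). Western blot for phospho-FAK, -PI3K, -Akt, -JNK and -STAT3 with GAPDH as loading control. Each phospho band is quantified by densitometry relative to its total protein. Means ± SEM of three experiments, with significance vs DMSO.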

[4] = target: Signal transducer and activator of transcription 3 (Homo sapiens) (UniProt P40763); test: Inhibition of STAT3 in human HepG2 cells assessed as reduction in STAT3 phosphorylation by Westernblot analysis; format: cell-based; method in brief: as §1
Sequence of Signal transducer and activator of transcription 3 (Homo sapiens) (P40763 whole entry): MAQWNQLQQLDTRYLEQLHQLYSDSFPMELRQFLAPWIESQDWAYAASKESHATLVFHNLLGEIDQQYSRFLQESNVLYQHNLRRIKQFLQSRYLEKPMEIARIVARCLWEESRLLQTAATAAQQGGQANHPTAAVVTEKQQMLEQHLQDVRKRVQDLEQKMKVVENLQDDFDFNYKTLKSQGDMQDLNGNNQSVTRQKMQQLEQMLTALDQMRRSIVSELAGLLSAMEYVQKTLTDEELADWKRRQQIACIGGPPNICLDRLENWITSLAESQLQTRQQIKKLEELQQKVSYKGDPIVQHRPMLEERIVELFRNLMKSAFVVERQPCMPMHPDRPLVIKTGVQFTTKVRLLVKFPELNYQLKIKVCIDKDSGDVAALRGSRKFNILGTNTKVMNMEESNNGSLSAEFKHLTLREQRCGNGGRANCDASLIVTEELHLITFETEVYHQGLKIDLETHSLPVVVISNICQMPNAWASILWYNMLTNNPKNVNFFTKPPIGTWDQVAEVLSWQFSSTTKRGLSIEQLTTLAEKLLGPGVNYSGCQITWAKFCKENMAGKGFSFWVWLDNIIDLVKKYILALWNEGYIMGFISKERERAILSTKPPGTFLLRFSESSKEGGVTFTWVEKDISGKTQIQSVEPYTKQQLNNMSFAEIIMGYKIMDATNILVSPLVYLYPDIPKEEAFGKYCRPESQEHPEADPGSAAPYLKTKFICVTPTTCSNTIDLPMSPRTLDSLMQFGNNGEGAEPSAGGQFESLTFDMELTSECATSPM

[5] = test system: HepG2; test: Induction of apoptosis in human HepG2 cells assessed as necrotic cells after 24 hrs by Annexin V/propidium iodide staining based assay (reference value: 0.79%); format: functional
[6] = test system: HepG2; test: Induction of cell cycle arrest in human HepG2 assessed as accumulation of cells at sub G1 phase at 3.78 uM incubated for 24 hrs by Flow cytometric analysis
[7] = target: T1, Focal adhesion kinase 1 (Homo sapiens, UniProt Q05397); test: Inhibition of FAK (unknown origin)
Target sequence in this assay (Q05397 whole entry): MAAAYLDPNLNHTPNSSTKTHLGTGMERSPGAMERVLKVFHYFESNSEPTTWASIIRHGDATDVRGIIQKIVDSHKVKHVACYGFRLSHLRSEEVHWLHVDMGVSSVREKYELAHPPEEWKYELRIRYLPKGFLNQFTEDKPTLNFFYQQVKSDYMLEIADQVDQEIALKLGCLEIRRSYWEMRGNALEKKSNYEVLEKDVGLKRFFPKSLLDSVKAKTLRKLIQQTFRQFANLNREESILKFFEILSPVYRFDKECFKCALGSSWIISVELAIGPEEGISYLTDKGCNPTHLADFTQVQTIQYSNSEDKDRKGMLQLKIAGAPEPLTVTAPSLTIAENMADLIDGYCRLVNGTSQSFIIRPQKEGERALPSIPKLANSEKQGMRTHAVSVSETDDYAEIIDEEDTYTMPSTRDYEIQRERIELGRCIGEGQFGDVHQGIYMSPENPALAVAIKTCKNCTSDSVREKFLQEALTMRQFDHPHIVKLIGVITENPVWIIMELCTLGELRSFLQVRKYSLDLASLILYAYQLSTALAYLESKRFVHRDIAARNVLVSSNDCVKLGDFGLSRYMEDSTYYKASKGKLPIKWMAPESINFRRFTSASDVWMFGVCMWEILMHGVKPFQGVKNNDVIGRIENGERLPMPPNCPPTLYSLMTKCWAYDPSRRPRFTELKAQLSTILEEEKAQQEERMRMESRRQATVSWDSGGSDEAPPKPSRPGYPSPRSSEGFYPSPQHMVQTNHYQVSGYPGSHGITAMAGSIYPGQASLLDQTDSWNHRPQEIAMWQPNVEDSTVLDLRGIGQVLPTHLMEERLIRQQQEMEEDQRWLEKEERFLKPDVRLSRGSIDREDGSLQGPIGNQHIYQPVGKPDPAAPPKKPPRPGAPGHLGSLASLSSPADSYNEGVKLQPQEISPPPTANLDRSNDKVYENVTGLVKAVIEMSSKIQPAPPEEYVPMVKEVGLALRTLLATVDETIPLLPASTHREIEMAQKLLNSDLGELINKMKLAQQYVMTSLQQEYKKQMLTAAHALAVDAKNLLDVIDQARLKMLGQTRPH

[8] = test system: HepG2; test: Induction of cell cycle arrest in human HepG2 assessed as accumulation of cells at S phase at 3.78 uM incubated for 24 hrs by Flow cytometric analysis; format: functional
[9] = target: RAC-alpha serine/threonine-protein kinase (Homo sapiens) (UniProt P31749); test: Inhibition of Akt in human HepG2 cells assessed as reduction in Akt phosphorylation by Westernblot analysis; format: cell-based; method in brief: as §1
Sequence of RAC-alpha serine/threonine-protein kinase (Homo sapiens) (P31749 whole entry): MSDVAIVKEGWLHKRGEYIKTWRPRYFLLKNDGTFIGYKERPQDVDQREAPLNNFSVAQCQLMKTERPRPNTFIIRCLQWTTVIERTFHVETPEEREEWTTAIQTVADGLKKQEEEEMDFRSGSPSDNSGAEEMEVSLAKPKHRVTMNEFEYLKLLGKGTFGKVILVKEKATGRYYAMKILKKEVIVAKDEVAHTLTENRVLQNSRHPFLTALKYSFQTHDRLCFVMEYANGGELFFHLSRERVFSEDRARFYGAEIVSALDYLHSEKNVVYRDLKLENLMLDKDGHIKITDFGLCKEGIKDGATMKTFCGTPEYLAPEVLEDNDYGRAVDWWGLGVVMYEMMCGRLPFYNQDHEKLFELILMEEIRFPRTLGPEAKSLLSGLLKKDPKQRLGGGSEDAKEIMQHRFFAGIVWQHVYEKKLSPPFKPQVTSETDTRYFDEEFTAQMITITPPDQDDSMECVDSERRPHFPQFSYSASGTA

[10] = target: T1, Focal adhesion kinase 1; test: Inhibition of human FAK phosphorylation in human HepG2 cells at 4 uM by Western blot analysis; format: cell-based; method in brief: as §1
Target sequence in this assay (Q05397 2-1052 limits assumed): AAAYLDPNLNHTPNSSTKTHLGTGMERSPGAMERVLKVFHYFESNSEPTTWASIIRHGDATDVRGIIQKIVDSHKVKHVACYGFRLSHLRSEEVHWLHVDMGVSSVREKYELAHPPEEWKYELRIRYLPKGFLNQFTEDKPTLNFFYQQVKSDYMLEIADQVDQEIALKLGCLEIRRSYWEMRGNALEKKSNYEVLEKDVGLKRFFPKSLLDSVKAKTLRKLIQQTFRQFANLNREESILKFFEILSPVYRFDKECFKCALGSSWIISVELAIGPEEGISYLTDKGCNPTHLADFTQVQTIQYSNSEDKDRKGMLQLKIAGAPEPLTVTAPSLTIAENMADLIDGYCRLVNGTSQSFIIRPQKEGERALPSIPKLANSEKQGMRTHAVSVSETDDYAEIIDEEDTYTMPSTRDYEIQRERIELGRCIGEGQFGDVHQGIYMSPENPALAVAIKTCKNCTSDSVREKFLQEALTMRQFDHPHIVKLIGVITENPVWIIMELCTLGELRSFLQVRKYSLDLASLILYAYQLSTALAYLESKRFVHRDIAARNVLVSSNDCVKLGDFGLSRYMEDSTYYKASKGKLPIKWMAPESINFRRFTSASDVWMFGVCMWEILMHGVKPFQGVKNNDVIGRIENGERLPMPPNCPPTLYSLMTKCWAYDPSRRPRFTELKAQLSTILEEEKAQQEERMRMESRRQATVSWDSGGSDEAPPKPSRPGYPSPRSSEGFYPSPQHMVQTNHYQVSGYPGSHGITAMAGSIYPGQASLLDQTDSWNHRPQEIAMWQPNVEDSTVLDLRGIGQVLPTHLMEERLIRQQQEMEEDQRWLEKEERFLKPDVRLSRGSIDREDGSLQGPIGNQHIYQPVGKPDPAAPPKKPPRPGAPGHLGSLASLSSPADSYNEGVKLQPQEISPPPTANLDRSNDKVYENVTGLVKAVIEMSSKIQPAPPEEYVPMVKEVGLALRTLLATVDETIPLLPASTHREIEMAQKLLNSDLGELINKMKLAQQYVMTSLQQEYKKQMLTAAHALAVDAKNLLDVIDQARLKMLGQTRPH

[11] = test system: HepG2; test: Induction of apoptosis in human HepG2 cells assessed as late apoptotic cells after 24 hrs by Annexin V/propidium iodide staining based assay (reference value: 0.09%); format: functional
[12] = test system: HepG2; test: Induction of apoptosis in human HepG2 cells assessed as early apoptotic cells after 24 hrs by Annexin V/propidium iodide staining based assay (reference value: 0.33%); format: functional
[13] = test system: HepG2; test: Inhibition of PI3K in human HepG2 cells assessed as reduction in PI3K phosphorylation by Westernblot analysis; format: cell-based; method in brief: as §1

SMILES	IC50 [1]	inhibition [3]	inhibition [4]	IC50 [7]	inhibition [9]	inhibition [10]	IC50 [2]	Activity [5]	Activity [6]	Activity [8]	Activity [11]	Activity [12]	inhibition [13]
COc1cccc2c1C(=O)c1c(O)c3c(c(O)c1C2=O)C[C@@](O)(C(=O)CO)C[C@@H]3O[C@H]1C[C@H](N)[C@H](O)[C@H](C)O1 [DOXORUBICIN]	1.99 µM	–	–	–	–	–	7.21 µM	–	–	–	–	–	–
O=C(CSc1nnc(-c2ccncc2)n1-c1ccccc1)Nc1ccc(C(=O)O)cc1	3.78 µM	Active	Active	0.0181 µM	Active	Active	4.83 µM	12.59%	41.61%	54.11%	23.71%	5.31%	Active

Further lines, with some results ahead:

IC50 [1]	inhibition [3]	inhibition [4]	IC50 [7]	inhibition [9]	inhibition [10]	SMILES	IC50 [2]	Activity [5]	Activity [6]	Activity [8]	Activity [11]	Activity [12]	inhibition [13]
41 µM	–	–	–	–	–	CCn1c(SCC(=O)Nc2ccc(C(=O)O)cc2)nnc1-c1ccncc1	17.9 µM	–	–	–	–	–	–
4.72 µM	Active	Active	0.0364 µM	Active	Active	C=CCn1c(SCC(=O)Nc2ccc(C(=O)O)cc2)nnc1-c1ccncc1	2.88 µM	–	–	–	–	–	Active
8.83 µM	–	–	–	–	–	Cn1c(SCC(=O)Nc2ccc(C(=O)O)cc2)nnc1-c1ccncc1	3.87 µM	–	–	–	–	–	–
